Assay [1] deals with T1, 17-beta-hydroxysteroid dehydrogenase type 3 (Homo sapiens) (UniProt P37058).
T1 sequence (whole entry): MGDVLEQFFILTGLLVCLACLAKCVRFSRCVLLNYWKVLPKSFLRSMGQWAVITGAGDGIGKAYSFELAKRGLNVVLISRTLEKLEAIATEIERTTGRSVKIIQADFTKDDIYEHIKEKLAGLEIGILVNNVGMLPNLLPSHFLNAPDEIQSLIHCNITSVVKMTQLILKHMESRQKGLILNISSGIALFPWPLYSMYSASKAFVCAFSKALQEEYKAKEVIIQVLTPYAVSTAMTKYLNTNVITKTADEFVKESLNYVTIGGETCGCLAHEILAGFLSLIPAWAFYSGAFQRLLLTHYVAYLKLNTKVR
Put plainly: Inhibition of human 17beta-HSD3 expressed in HEK293 cells assessed as enzyme-mediated transformation of [14C]-4-androstene-3,17-dione in to [14C]-testosterone at 0.1 uM. Type of assay: cell-based.

Assay [2] addresses T2, Aldo-keto reductase family 1 member C3 (Homo sapiens, UniProt P42330).
T2 sequence (P42330 whole entry): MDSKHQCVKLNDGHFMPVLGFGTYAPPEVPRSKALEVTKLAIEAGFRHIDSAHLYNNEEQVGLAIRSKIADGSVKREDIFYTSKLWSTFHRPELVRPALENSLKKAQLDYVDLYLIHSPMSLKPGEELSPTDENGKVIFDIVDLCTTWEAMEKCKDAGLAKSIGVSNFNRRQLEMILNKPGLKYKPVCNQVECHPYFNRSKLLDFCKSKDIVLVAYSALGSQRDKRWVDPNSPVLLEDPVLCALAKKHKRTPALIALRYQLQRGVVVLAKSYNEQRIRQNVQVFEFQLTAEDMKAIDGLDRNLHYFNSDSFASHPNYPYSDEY
Nature of the assay: Inhibition of human 17beta-HSD5 expressed in HEK293 cells assessed as enzyme-mediated transformation of [14C]-4-androstene-3,17-dione in to [14C]-testosterone after 18 hrs. Type of assay: cell-based. An outline of the steps:
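Intact HEK-293 cells stably over-expressing human 17β-HSD5, in fresh culture medium. [14C]-4-androstene-3,17-dione 0.1 μM with inhibitor added in ethanol (ethanol alone as control), 18 h.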

The target of assay [3] is T3, 17-beta-hydroxysteroid dehydrogenase type 1 (Homo sapiens) (UniProt P14061).
T3 sequence (whole entry): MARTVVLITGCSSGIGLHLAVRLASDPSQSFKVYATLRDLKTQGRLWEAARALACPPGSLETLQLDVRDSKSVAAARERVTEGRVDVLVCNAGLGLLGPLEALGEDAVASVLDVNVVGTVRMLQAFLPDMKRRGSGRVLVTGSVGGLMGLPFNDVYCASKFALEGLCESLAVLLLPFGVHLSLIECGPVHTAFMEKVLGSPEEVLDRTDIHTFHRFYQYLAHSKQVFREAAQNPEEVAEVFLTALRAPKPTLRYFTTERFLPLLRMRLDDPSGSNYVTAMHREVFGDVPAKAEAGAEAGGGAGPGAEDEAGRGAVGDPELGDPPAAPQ
Put plainly: Inhibition of human 17beta-HSD1 expressed in HEK293 cells assessed as enzyme-mediated transformation of [14C]-E1 in to [14C]-E2 at 0.1 uM. Type of assay: cell-based.

For assay [4], the target named is T4, Aldo-keto reductase family 1 member C3 (Homo sapiens) (UniProt P42330).
T4 sequence (whole entry): T2 sequence (P42330 whole entry)
Nature of the assay: Inhibition of human 17beta-HSD5 expressed in HEK293 cells assessed as enzyme-mediated transformation of [14C]-4-androstene-3,17-dione in to [14C]-testosterone at 3 uM after 18 hrs. Type of assay: cell-based. An outline of the steps:
(§1)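 Intact HEK-293 cells stably over-expressing human 17β-HSD5, in freshly changed culture medium. [14C]-4-androstene-3,17-dione is added at 100 nM with inhibitor from an ethanolic solution; controls get ethanol only. After 18 h the conversion to [14C]-T is measured.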

The target in assay [5] is T4, Aldo-keto reductase family 1 member C3 (Homo sapiens). Put plainly: Inhibition of human 17beta-HSD5 expressed in HEK293 cells assessed as enzyme-mediated transformation of [14C]-4-androstene-3,17-dione in to [14C]-testosterone at 0.3 uM after 18 hrs. Type of assay: cell-based. A digest of the protocol:
as §1

In assay [6] the target is T1, 17-beta-hydroxysteroid dehydrogenase type 3 (Homo sapiens). Nature of the assay: Inhibition of human 17beta-HSD3 expressed in HEK293 cells assessed as enzyme-mediated transformation of [14C]-4-androstene-3,17-dione in to [14C]-testosterone at 1 uM. Type of assay: cell-based.
Assay [7] addresses T3, 17-beta-hydroxysteroid dehydrogenase type 1 (Homo sapiens). Put plainly: Inhibition of human 17beta-HSD1 expressed in HEK293 cells assessed as enzyme-mediated transformation of [14C]-E1 in to [14C]-E2 at 1 uM. Type of assay: cell-based.
In assay [8] the test system is ZR-75-1. Put plainly: Estrogenic activity in human ZR-75-1 cells expressing estrogen receptor assessed as estrogen-induced cell proliferation at 1 uM after 9 days relative to estrogen. Type of assay: functional. An outline of the steps:
(§2)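 ZR-75-1 cells are resuspended in phenol red-free RPMI 1640 with 5% dextran-charcoal-treated FBS and seeded at 10,000 cells/well. After 3 days of adhesion, lactones from ethanol stocks are added alone or with E2 (0.1 nM). Cells grow 9 days at 37 °C in 5% CO2, with medium changed every 2–3 days. DNA is measured by DABA fluorescence; E2-induced growth is set to 100%.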

Assay [9] deals with ZR-75-1. Put plainly: Estrogenic activity in human ZR-75-1 cells expressing estrogen receptor assessed as estrogen-induced cell proliferation at 0.03 uM after 9 days relative to estrogen. Type of assay: functional, cell-based. An outline of the steps: as §2
Assay [10] has as its system ZR-75-1. Put plainly: Antiestrogenic activity in human ZR-75-1 cells expressing estrogen receptor assessed as inhibition of estrogen-induced cell proliferation at 0.1 nM after 9 days relative to estrogen. Type of assay: functional, cell-based.
The species entered for assay [11] is Mus musculus. Put plainly: Androgenic activity in mouse SC115 cells expressing androgen receptor assessed as DHT-induced cell proliferation at 0.1 uM after 10 days relative to DHT. Type of assay: functional, cell-based. An outline of the steps: (§3)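 SC115 Shionogi clone selected for DHT sensitivity, in MEM with 2% dextran-charcoal-treated FCS, seeded at 20,000 cells/well. After 24 h the medium is renewed and lactones added at 0.1 and 1, without DHT. Final ethanol is 0.01%. Cells are grown 10 days at 37 °C in 5% CO2, with medium changed every 3–4 days. DNA is measured by DABA fluorescence; DHT-stimulated growth is set to 100%.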

For assay [12], the species on record is Mus musculus. Nature of the assay: Androgenic activity in mouse SC115 cells expressing androgen receptor assessed as DHT-induced cell proliferation at 1 uM after 10 days relative to DHT. Type of assay: functional, cell-based. An outline of the steps:
as §3

Assay [13] is described as follows: Antiandrogenic activity in mouse SC115 cells expressing androgen receptor assessed as inhibition of DHT-induced cell proliferation at 1 uM after 10 days relative to DHT. Type of assay: functional. To be noted: 240 h. An outline of the steps:
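SC115 Shionogi clone chosen for high DHT sensitivity; plated at 20,000 cells/well in MEM with 2% dextran-coated charcoal-treated FCS. After 24 h, medium changed and compound (0.1 or 1 μM) added with 0.3 nM DHT; ethanol 0.01% final. 10 days at 37 °C, medium changed every 3–4 days. Growth read as DNA content (DABA fluorescence); DHT-stimulated growth set to 100%; triplicates, mean ± SEM.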

Molecules are shown by their SMILES. Calls of active or inactive are those of the source. The rule behind the calls is not given here.

For the compound `CC1CC[C@@]2(CC[C@H]3[C@@H]4CCc5ccccc5[C@H]4CC[C@@]32C)OC1=O` (stereo not given in full), the inhibition – broadly, the relative decrease from the control value, in per cent – was determined as 25% in [1]; 21% in assay [3]; 94% in [4]; 91% in assay [5]; 64% in assay [6]; 21% in assay [7]. The IC50 (in general, the midpoint of a concentration-inhibition curve) in [2] turned out to be 6.1 nM.
On to `CCCCN(C)C(=O)CCCCCCCCCC[C@@H]1Cc2cc(O)ccc2[C@H]2CC[C@]3(C)[C@@H](O)[C@H](Cl)C[C@H]3[C@H]12`, for which the outcome in assay [8] and in [9] was inactive. For the same compound, in assay [10], the result was Active.
With `C[C@]12CC[C@@H]3c4ccccc4CC[C@H]3[C@@H]1CC[C@@]21CCCC(=O)O1`, the inhibition is 25% in assay [1]; 21% in assay [3]; 95% in assay [4]; 93% in [5]; 64% in [6]; 21% in assay [7]. Further, the IC50 in [2] was 10 nM.
Take `CC(C)(O)C(=O)Nc1ccc([N+](=O)[O-])c(C(F)(F)F)c1` [HYDROXYFLUTAMIDE]: the outcome in assay [11] and in assay [12] was inactive. In addition, in assay [13], the inhibition at 1 µM was determined as 94%.

The record behind these values is ChEMBL document CHEMBL1153852, “Steroidal lactones as inhibitors of 17beta-hydroxysteroid dehydrogenase type 5: chemical synthesis, enzyme inhibitory activity, and assessment of estrogenic and androgenic activities” (Eur J Med Chem, 2009).
